Broadly, the logD is the decadic logarithm of the distribution of all forms, ionised or not, between an organic phase and buffer at a given pH.

The source of these data is ChEMBL document CHEMBL4665734, “Optimization of globomycin analogs as novel gram-negative antibiotics” (Bioorg Med Chem Lett, 2020).

≈ marks a conversion by molar mass, not a printed value. Starred links: 1 amine or outer side, 2 acyl side, 3 side chain; linkers in the order of their positions; H or OH if unused. Non-standard residues stand in square brackets, D forms with d. Residues, ends and D or L forms follow the SMILES beside them. *: point of attachment. X1 = CCCCCC[C@@H](OC[C@@H](C)N[*:1])[C@@H](C)C(=O)[*:2]; X16 = CCCC[C@@H](C(=O)[*:2])N(CCCC)CCN[*:1]; Gly(cHept) = N[C@H](C(=O)O)C1CCCCCC1; aThr = C[C@H](O)[C@H](N)C(=O)O; NMeL = CN[C@@H](CC(C)C)C(=O)O; Chg = N[C@H](C(=O)O)C1CCCCC1; NMeNva = CCC[C@H](NC)C(=O)O; Dap = NC[C@H](N)C(=O)O; X15 = O=C(O)CCCNCCC*

One series has as its system Escherichia coli. Kind of series: Inhibition of LspA in Escherichia coli CFT073imp4213 harboring outer membrane-permeable mutant assessed as inhibition of bacterial growth. The method, boiled down: (§1)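 Read-out is the minimum inhibitory concentration, reported in µM.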
The nature of series [1]: Growth inhibition of Staphylococcus aureus USA300.
A further series relates to Escherichia coli CFT073. Kind of series: Inhibition of LspA in wild type Escherichia coli CFT073 assessed as inhibition of bacterial growth. The method, boiled down:
as §1

A short description of series [2]: Lipophilicity, logD of the compound at pH 7.4. As to conditions: buffer.

Take `CCCCCCCCCC[C@H]1OC(=O)CNC(=O)[C@H]([C@H](C)O)NC(=O)[C@H](CO)NC(=O)[C@H]([C@H](C)CC)NC(=O)[C@H](CC(C)C)N(C)C(=O)[C@@H]1C`: the values for the MIC (with Escherichia coli; in series [1]; with Escherichia coli CFT073) were 0.016 µM (≈ 0.0114 µg/mL), 25 µM (≈ 17.8 µg/mL) and 5.4 µM (≈ 3.84 µg/mL), respectively.
Consider `CCCCCC[C@H]1OC(=O)CNC(=O)[C@H]([C@H](C)O)NC(=O)[C@H](CN)NC(=O)[C@H](C2CCCCC2)NC(=O)[C@H](CC)N(C)C(=O)[C@@H]1C`, for which the MIC with Escherichia coli is 0.14 µM (≈ 0.0914 µg/mL); in series [1], greater than 100 µM; in the series with Escherichia coli CFT073, 8.8 µM (≈ 5.74 µg/mL).
In the case of `CCCCCC[C@H]1OC(=O)CNC(=O)[C@H]([C@H](C)O)NC(=O)[C@H](CN)NC(=O)[C@H]([C@@H](C)O)NC(=O)[C@H](CC(C)C)N(C)C(=O)[C@@H]1C`, the results for the MIC (in the series with Escherichia coli; in series [1]; in the series with Escherichia coli CFT073) were 50 µM (≈ 32.1 µg/mL), greater than 100 µM and greater than 100 µM, respectively.
In the case of `CCCCCC[C@H]1OC(=O)CNC(=O)[C@H]([C@H](C)O)NC(=O)[C@H](CN)NC(=O)[C@H]([C@@H](C)OC)NC(=O)[C@H](CC(C)C)N(C)C(=O)[C@@H]1C`, the MIC in the series on Escherichia coli was 7.7 µM (≈ 5.06 µg/mL); in series [1], greater than 100 µM; with Escherichia coli CFT073 it was greater than 100 µM.
Consider `CCCCCC[C@H]1OC(=O)CNC(=O)[C@H]([C@H](C)O)NC(=O)[C@H](CN)NC(=O)[C@H](CCC(N)=O)NC(=O)[C@H](CC(C)C)N(C)C(=O)[C@@H]1C`, for which the MIC (with Escherichia coli; in series [1]; in the series with Escherichia coli CFT073) was greater than 100 µM in each case.
Turning to `CCCCCC[C@H]1OC(=O)CNC(=O)[C@H]([C@H](C)O)NC(=O)[C@H](CN)NC(=O)[C@H](Cc2ccccc2)NC(=O)[C@H](CC(C)C)N(C)C(=O)[C@@H]1C`, the MIC in the series on Escherichia coli is 0.8 µM (≈ 0.551 µg/mL); in series [1] it was greater than 100 µM; with Escherichia coli CFT073 it was 50 µM (≈ 34.4 µg/mL).
The corresponding values for `CCCCCCCCCC[C@H]1OC(=O)CNC(=O)[C@H]([C@H](C)O)NC(=O)[C@H](CNC(=N)N)NC(=O)[C@H]([C@@H](C)CC)NC(=O)[C@H](CC(C)C)N(C)C(=O)[C@@H]1C` are 1.6 µM (≈ 1.2 µg/mL), 13 µM (≈ 9.79 µg/mL) and 50 µM (≈ 37.6 µg/mL).
Consider `CC[C@@H](C)[C@@H]1NC(=O)[C@H](CC(C)C)N(C)C(=O)[C@H](C)[C@@H](CCCCC(C)(C)C)OC(=O)CNC(=O)[C@H]([C@H](C)O)NC(=O)[C@H](CN)NC1=O`, for which the MIC with Escherichia coli worked out at 0.035 µM (≈ 0.0239 µg/mL); in series [1], 100 µM (≈ 68.3 µg/mL); in the series on Escherichia coli CFT073 it was 3.1 µM (≈ 2.12 µg/mL). The same molecule came in with a logD in series [2] (pH 7.4, logD) of 3.
For the molecule `CCCCCC[C@H]1OC(=O)CNC(=O)[C@H]([C@H](C)O)NC(=O)[C@H](CN)NC(=O)[C@H](C2CCCCC2)NC(=O)[C@H](CCC)N(C)C(=O)[C@@H]1C`, the figures for the MIC (in the series with Escherichia coli; in series [1]; in the series on Escherichia coli CFT073) were 0.049 µM (≈ 0.0327 µg/mL), greater than 100 µM and 3.5 µM (≈ 2.33 µg/mL), respectively.
Consider `CCCCCCCCCC[C@H]1OC(=O)CNC(=O)[C@H]([C@H](C)O)NC(=O)[C@H](CCN)NC(=O)[C@H]([C@@H](C)CC)NC(=O)[C@H](CC(C)C)N(C)C(=O)[C@@H]1C`, for which the results for the MIC (with Escherichia coli; in series [1]; with Escherichia coli CFT073) were 0.39 µM (≈ 0.283 µg/mL), 13 µM (≈ 9.42 µg/mL) and 25 µM (≈ 18.1 µg/mL), respectively.
The corresponding values for `CCCCCC[C@H]1OC(=O)CNC(=O)[C@H]([C@H](C)O)NC(=O)[C@H](CN)NC(=O)[C@H](CC(C)C)NC(=O)[C@H](CC(C)C)N(C)C(=O)[C@@H]1C` are 0.4 µM (≈ 0.262 µg/mL), greater than 100 µM and 25 µM (≈ 16.4 µg/mL).
The corresponding values for `CCCCCC[C@H]1OC(=O)CNC(=O)[C@H]([C@H](C)O)NC(=O)[C@H](CN)NC(=O)[C@H]([C@H](C)CC)NC(=O)[C@H](CC(C)C)N(C)C(=O)[C@@H]1C` are 0.053 µM (≈ 0.0347 µg/mL), greater than 100 µM and 8.6 µM (≈ 5.63 µg/mL).
The matching figures for `CCCCCCCCCC[C@H]1OC(=O)CNC(=O)[C@H]([C@H](C)O)NC(=O)[C@H](CO)NC(=O)[C@H]([C@@H](C)CC)NC(=O)[C@H](CC(C)C)N(C)C(=O)[C@@H]1C`: 0.016 µM (≈ 0.0114 µg/mL), 25 µM (≈ 17.8 µg/mL) and 9.4 µM (≈ 6.69 µg/mL).
Regarding `CCCCCC[C@H]1OC(=O)CNC(=O)[C@H]([C@H](C)O)NC(=O)[C@H](CN)NC(=O)[C@H](c2ccccc2)NC(=O)[C@H](CC(C)C)N(C)C(=O)[C@@H]1C`, the MIC with Escherichia coli was 1.6 µM (≈ 1.08 µg/mL); in series [1], greater than 100 µM; with Escherichia coli CFT073 it was 71 µM (≈ 47.9 µg/mL).
The corresponding values for `CCCCCC[C@H]1OC(=O)CNC(=O)[C@H]([C@H](C)O)NC(=O)[C@H](CN)NC(=O)[C@H](C2CCCCC2)NC(=O)[C@H](CC(C)C)N(C)C(=O)[C@@H]1C` are 0.059 µM (≈ 0.0402 µg/mL), greater than 100 µM and 3.1 µM (≈ 2.11 µg/mL).
For `CCCCCCCCCC[C@H]1OC(=O)CNC(=O)[C@H]([C@H](C)O)NC(=O)[C@H](C)NC(=O)[C@H]([C@@H](C)CC)NC(=O)[C@H](CC(C)C)N(C)C(=O)[C@@H]1C`, the MIC came to 25 µM (≈ 17.4 µg/mL) with Escherichia coli, 25 µM (≈ 17.4 µg/mL) in series [1] and 100 µM (≈ 69.6 µg/mL) with Escherichia coli CFT073.
Consider `CCCCCCCCCC[C@H]1OC(=O)CNC(=O)[C@H]([C@H](C)O)NC(=O)[C@H](CN)NC(=O)[C@H]([C@@H](C)CC)NC(=O)[C@H](CC(C)C)N(C)C(=O)[C@@H]1C`, for which the MIC was 0.03 µM (≈ 0.0213 µg/mL) in the series with Escherichia coli, 13 µM (≈ 9.24 µg/mL) in series [1] and 2.2 µM (≈ 1.56 µg/mL) in the series on Escherichia coli CFT073.
The matching figures for `CCCCCCCCCC[C@H]1OC(=O)CNC(=O)[C@H]([C@H](C)O)NC(=O)[C@H](Cc2c[nH]cn2)NC(=O)[C@H]([C@@H](C)CC)NC(=O)[C@H](CC(C)C)N(C)C(=O)[C@@H]1C`: 6.3 µM (≈ 4.8 µg/mL), 25 µM (≈ 19.1 µg/mL) and 100 µM (≈ 76.2 µg/mL).
In the case of `CCCC[C@H]1C(=O)N(C)[C@@H](CC(C)C)C(=O)N[C@@H](C2CCCCC2)C(=O)N[C@@H](CN)C(=O)N[C@@H]([C@H](C)O)C(=O)NCCN1CCCC` (cyclo([Chg][Dap][aThr][X16][NMeL])), the MIC was 0.1 µM (≈ 0.0666 µg/mL) in the series on Escherichia coli, 100 µM (≈ 66.6 µg/mL) in series [1] and 6.3 µM (≈ 4.2 µg/mL) with Escherichia coli CFT073.
The corresponding values for `CCCCCC[C@H]1OC[C@@H](C)NC(=O)[C@H](COCCCNCCCC(=O)O)NC(=O)[C@H](CN)NC(=O)[C@H](C2CCCCCC2)NC(=O)[C@H](CCC)N(C)C(=O)[C@@H]1C` (cyclo([Dap]S(X15)[X1][NMeNva][Gly(cHept)])) are 0.78 µM (≈ 0.632 µg/mL), greater than 100 µM and 100 µM (≈ 81 µg/mL).
With `CCC[C@H]1C(=O)N[C@@H](C2CCCCCC2)C(=O)N[C@@H](CN)C(=O)N[C@@H]([C@H](C)O)C(=O)NCC(=O)O[C@H](CC2CC3CCC2C3)[C@@H](C)C(=O)N1C` (stereo in doubt; 26) [listing 1 of 2 here], in series [1], the MIC was 100 µM (≈ 70.5 µg/mL). The same molecule registered a logD in series [2] (pH 7.4, logD) of 2.8.
Take `CCC[C@H]1C(=O)N[C@@H](C2CCCCCC2)C(=O)N[C@@H](CN)C(=O)N[C@@H]([C@H](C)O)C(=O)NCC(=O)O[C@H](CC2CC3CCC2C3)[C@@H](C)C(=O)N1C` (stereo in doubt; 26) [listing 2 of 2 here]: the MIC is 0.041 µM (≈ 0.0289 µg/mL) with Escherichia coli and 0.97 µM (≈ 0.684 µg/mL) with Escherichia coli CFT073.
Regarding `CCC[C@H]1C(=O)N[C@@H](C2CCCCCC2)C(=O)N[C@@H](CN)C(=O)N[C@@H]([C@H](C)O)C(=O)NCC(=O)O[C@H](CC2CC3CCC2C3)[C@@H](C)C(=O)N1C` (stereo in doubt; 27) [listing 1 of 2 here], the logD in series [2] (pH 7.4) turned out to be 2.9.
Regarding `CCC[C@H]1C(=O)N[C@@H](C2CCCCCC2)C(=O)N[C@@H](CN)C(=O)N[C@@H]([C@H](C)O)C(=O)NCC(=O)O[C@H](CC2CC3CCC2C3)[C@@H](C)C(=O)N1C` (stereo in doubt; 27) [listing 2 of 2 here], the MIC in the series on Escherichia coli was 0.009 µM (≈ 0.00634 µg/mL); in the series with Escherichia coli CFT073, 0.78 µM (≈ 0.55 µg/mL).
